Assay results as given in ChEMBL document CHEMBL3352130, “Bioactive clerodane diterpenoids from the twigs of Casearia balansae” (J Nat Prod, 2014).
Converted amounts (≈) assume the structure as drawn. The source made the active and inactive calls. The calls are words filed in the database; no cut-off is given here.

Columns and labels:
PC-12 [1] = test: Induction of neurite outgrowth in rat PC12 cells incubated for 96 hrs by phase contrast microscopy; assay type: functional, cell-based
Summary of the method: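 PC12 cells grown at 37 °C in DMEM with 5% FBS and 5% horse serum, then dissociated with 1 mM EGTA in PBS for 15 min. Seeded at 3 × 10^4 cells/well on poly-L-lysine. After 24 h, switched to 1% FBS/1% HS with test compounds at various concentrations and no NGF, for 96 h. NGF 100 ng/mL served as positive control. Neurite-bearing cells: process ≥ cell-body diameter, as % of ≥100 cells × 3 fields × 6 wells. Triplicate.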

PC-12 [2] = test: Stimulation of NGF-mediated neurite outgrowth in rat PC12 cells incubated for 96 hrs by phase contrast microscopy; assay type: functional, cell-based; settings: for EC50: PC-12, 96 h
Summary of the method: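 PC12 cells cultured and dissociated with EGTA as above, then plated on poly-L-lysine at 3 × 10^4 cells/well. After 24 h, exposed for 96 h to 20 ng/mL NGF plus graded compound concentrations in 1% FBS/1% HS. Phase-contrast count of cells with neurites ≥ soma diameter, as % of ≥100 cells per field (3 fields/well, 6 wells/sample). Triplicate runs. EC50 from linear or nonlinear concentration–response regression.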

SMILES | Activity (PC-12 [1]) | Activity (PC-12 [2]) | EC50 (PC-12 [2]) [µg/mL]
C=CC(=C)CC[C@]1(C)[C@H](C)CC[C@@]23[C@H](OC(C)=O)O[C@H](OC(C)=O)[C@@H]2CC(=O)C[C@@H]13 | inactive | inactive | 
C=CC(=C)CC[C@]1(C)[C@H](C)C[C@H](OC)[C@@]2(C=O)C(C=O)=C[C@H](OC(=O)C(C)CC)C[C@@H]12 (stereo partly specified) | inactive | inactive | 
C=CC(=C)CC[C@]1(C)[C@H](C)C[C@H](OC)[C@@]23C(=C[C@@H](OC(C)=O)C[C@@H]12)[C@@H](OC)O[C@H]3OC(C)=O | inactive | Dose-dependent effect | 2.4 (≈ 5.19 µM)
C=CC(=C)CC[C@]1(C)[C@H]2C[C@H](OC(=O)C(C)CC)C=C3[C@H](OC)O[C@H](OC(C)=O)[C@@]32[C@H](O)C[C@@H]1C (stereo partly specified) [CASEAMEMBRIN B] | inactive | Dose-dependent effect | 7.5 (≈ 15.3 µM)
C=CC(=C)CC[C@]1(C)[C@H](C)CC[C@@]23C(=C[C@H](OC(=O)C(C)CC)C[C@@H]12)[C@@H](OC(=O)CCC)O[C@H]3OC(C)=O (stereo partly specified) | inactive | inactive | 
C=CC(=C)CC[C@]1(C)[C@H](C)CC[C@@]23C(=CC(=O)C[C@@H]12)[C@@H](OC(=O)CCC)O[C@H]3OC(C)=O | inactive | inactive | 
C=CC(=C)CC[C@]1(C)[C@H](C)C[C@H](OC)[C@@]23C(=C[C@H](OC(=O)C(C)CC)C[C@@H]12)[C@@H](OC(=O)CCC)O[C@H]3OC(C)=O (stereo partly specified) | inactive | Dose-dependent effect | 12.7 (≈ 22.6 µM)
C=CC(=C)CC[C@]1(C)[C@H](C)C[C@H](OC)[C@@]23C(=CC(=O)C[C@@H]12)[C@@H](OC(C)=O)O[C@H]3OC(C)=O | inactive | Dose-dependent effect | 2.5 (≈ 5.6 µM)
C=CC(=C)CC[C@]1(C)[C@H](C)C[C@H](OC)[C@@]23C(=C[C@H](OC(=O)CCC)C[C@@H]12)[C@@H](OC(=O)CCC)O[C@H]3OC(C)=O | inactive | Dose-dependent effect | 20.2 (≈ 36.9 µM)
C=CC(=C)CC[C@]1(C)[C@H](C)C[C@H](OC)[C@@]23C(=C[C@H](OC(=O)C(C)CC)C[C@@H]12)[C@@H](OC)O[C@H]3OC(C)=O (stereo partly specified) | inactive | Dose-dependent effect | 4 (≈ 7.93 µM)
